In ChEMBL document CHEMBL3046081, “Phytotoxic effect, uptake, and transformation of biochanin A in selected weed species” (J Agric Food Chem, 2012):
The source made the active and inactive calls. No cut-off for these calls is given here.

What was measured:
Shoot [1] = test: Drug metabolism in Silene noctiflora shoot assessed as transformation to genistein at 400 uM after 14 days measured per gm of dry weight by LC-MS analysis; type: ADME; conditions: 336 h
Outline: (§1)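 Pregerminated seeds, 14 per container, transplanted onto 0.5% agar medium containing biochanin A. Grown at 24 ± 1 °C under a 16 h light/8 h dark photoperiod and harvested 14 days after transplanting. Roots and shoots collected separately, blotted, washed twice, then freeze-dried. Tissue extracted by ASE at 40 °C and analysed by LC-ESI-MS against commercial standards. Two replicates per treatment.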

Root [2] = test: Drug metabolism in Geranium molle root assessed as transformation to p-coumaric acid at 20 uM after 14 days measured per gm of dry weight by LC-MS analysis; type: ADME; conditions: 336 h; outline: as §1
Shoot [3] = test: Drug metabolism in Echinochloa crus-galli (barnyard grass) shoot assessed as transformation to sissotrin at 400 uM after 14 days measured per gm of dry weight by LC-MS analysis; type: ADME; conditions: 336 h; outline: as §1
Shoot [4] = test: Drug metabolism in Geranium molle shoot assessed as transformation to genistein at 400 uM after 14 days measured per gm of dry weight by LC-MS analysis; type: ADME; conditions: 336 h; outline: as §1
Root [5] = test: Drug metabolism in Silene noctiflora root assessed as transformation to sissotrin at 400 uM after 14 days measured per gm of dry weight by LC-MS analysis; type: ADME; conditions: 336 h; outline: as §1
Shoot [6] = test: Drug metabolism in Silene noctiflora shoot assessed as transformation to sissotrin at 20 uM after 14 days measured per gm of dry weight by LC-MS analysis; type: ADME; conditions: 336 h
Outline: (§2)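 Pregerminated seeds (14 per container) were grown on 20 mL 0.5% agar medium containing biochanin A, at 24 ± 1 °C with a 16 h light/8 h dark cycle. There were two replicates per treatment: 14 containers for S. noctiflora, 9 for G. molle and E. crus-galli. At 14 days, roots and shoots were harvested separately, washed, blotted and freeze-dried. Extraction was ASE at 40 °C, 1600 psi, 3 cycles. Analysis was LC-ESI-MS SIM against standards.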

Root [7] = test: Drug metabolism in Echinochloa crus-galli (barnyard grass) root assessed as transformation to genistein at 20 uM after 14 days measured per gm of dry weight by LC-MS analysis; type: ADME; conditions: 336 h; outline: as §1
Shoot [8] = test: Drug metabolism in Geranium molle shoot assessed as transformation to p-coumaric acid at 400 uM after 14 days measured per gm of dry weight by LC-MS analysis; type: ADME; conditions: 336 h; outline: as §1
Shoot [9] = test: Drug uptake in Echinochloa crus-galli (barnyard grass) shoot at 20 uM after 14 days measured per gm of dry weight by LC-MS analysis; type: ADME; conditions: 336 h; outline: as §2
Shoot [10] = test: Drug metabolism in Silene noctiflora shoot assessed as transformation to sissotrin at 400 uM after 14 days measured per gm of dry weight by LC-MS analysis; type: ADME; conditions: 336 h; outline: as §2
Shoot [11] = test: Drug metabolism in Geranium molle shoot assessed as transformation to sissotrin at 20 uM after 14 days measured per gm of dry weight by LC-MS analysis; type: ADME; conditions: 336 h; outline: as §1
Shoot [12] = test: Drug uptake in Geranium molle shoot at 400 uM after 14 days measured per gm of dry weight by LC-MS analysis; type: ADME; conditions: 336 h; outline: as §2
Shoot [13] = test: Drug metabolism in Echinochloa crus-galli (barnyard grass) shoot assessed as transformation to pratensein at 400 uM after 14 days measured per gm of dry weight by LC-MS analysis; type: ADME; conditions: 336 h; outline: as §1
Root [14] = test: Drug metabolism in Echinochloa crus-galli (barnyard grass) root assessed as transformation to sissotrin at 400 uM after 14 days measured per gm of dry weight by LC-MS analysis; type: ADME; conditions: 336 h; outline: as §1
Shoot [15] = test: Drug metabolism in Echinochloa crus-galli (barnyard grass) shoot assessed as transformation to genistein at 400 uM after 14 days measured per gm of dry weight by LC-MS analysis; type: ADME; conditions: 336 h; outline: as §1
Leaf [16] = test: Drug recovery in leaf of Secale cereale (rye) at 50 ng/g by LC-MS analysis
Root [17] = test: Drug metabolism in Geranium molle root assessed as transformation to pratensein at 400 uM after 14 days measured per gm of dry weight by LC-MS analysis; type: ADME; conditions: 336 h; outline: as §1
Shoot [18] = test: Drug metabolism in Geranium molle shoot assessed as transformation to dihydrobiochanin A at 400 uM after 14 days measured per gm of dry weight by LC-MS analysis; type: ADME; conditions: 336 h; outline: as §1
Root [19] = test: Drug metabolism in Silene noctiflora root assessed as transformation to sissotrin at 20 uM after 14 days measured per gm of dry weight by LC-MS analysis; type: ADME; conditions: 336 h; outline: as §1
Shoot [20] = test: Drug metabolism in Geranium molle shoot assessed as transformation to genistein at 20 uM after 14 days measured per gm of dry weight by LC-MS analysis; type: ADME; conditions: 336 h; outline: as §1
Root [21] = test: Drug metabolism in Geranium molle root assessed as transformation to dihydrobiochanin A at 400 uM after 14 days measured per gm of dry weight by LC-MS analysis; type: ADME; conditions: 336 h; outline: as §1
Root [22] = test: Drug metabolism in Echinochloa crus-galli (barnyard grass) root assessed as transformation to sissotrin at 20 uM after 14 days measured per gm of dry weight by LC-MS analysis; type: ADME; conditions: 336 h; outline: as §1
Root [23] = test: Drug uptake in Silene noctiflora root at 400 uM after 14 days measured per gm of dry weight by LC-MS analysis; type: ADME; conditions: 336 h; outline: as §2
Amaranthus caudatus = test: Phytotoxicity against Amaranthus caudatus assessed as root growth inhibition at 100 to 400 uM after 2 weeks by agar medium bioassay; type: functional, organism-based
Outline: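 Agar bioassay with eight biochanin A doses (0–400 µM). Seeds were pregerminated 48 h at room temperature, then 10 seedlings were placed per Petri dish and grown 2 weeks at 24 ± 1 °C under a 16 h light/8 h dark cycle. […]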

Shoot [24] = test: Drug metabolism in Echinochloa crus-galli (barnyard grass) shoot assessed as transformation to genistein at 20 uM after 14 days measured per gm of dry weight by LC-MS analysis; type: ADME; conditions: 336 h; outline: as §1
Root [25] = test: Drug metabolism in Echinochloa crus-galli (barnyard grass) root assessed as transformation to pratensein at 400 uM after 14 days measured per gm of dry weight by LC-MS analysis; type: ADME; conditions: 336 h; outline: as §1
Leaf [26] = test: Drug recovery in leaf of Secale cereale (rye) at 5 ng/g by LC-MS analysis
Root [27] = test: Drug metabolism in Geranium molle root assessed as transformation to genistein at 20 uM after 14 days measured per gm of dry weight by LC-MS analysis; type: ADME; conditions: 336 h; outline: as §1
Root [28] = test: Drug metabolism in Silene noctiflora root assessed as transformation to dihydrobiochanin A at 20 uM after 14 days measured per gm of dry weight by LC-MS analysis; type: ADME; conditions: 336 h; outline: as §1
Shoot [29] = test: Drug uptake in Echinochloa crus-galli (barnyard grass) shoot at 400 uM after 14 days measured per gm of dry weight by LC-MS analysis; type: ADME; conditions: 336 h; outline: as §2
Shoot [30] = test: Drug metabolism in Silene noctiflora shoot assessed as transformation to dihydrobiochanin A at 20 uM after 14 days measured per gm of dry weight by LC-MS analysis; type: ADME; conditions: 336 h; outline: as §1
Shoot [31] = test: Drug metabolism in Echinochloa crus-galli (barnyard grass) shoot assessed as transformation to pratensein at 20 uM after 14 days measured per gm of dry weight by LC-MS analysis; type: ADME; conditions: 336 h; outline: as §1
Shoot [32] = test: Drug uptake in Silene noctiflora shoot at 20 uM after 14 days measured per gm of dry weight by LC-MS analysis; type: ADME; conditions: 336 h; outline: as §2
Root [33] = test: Drug metabolism in Silene noctiflora root assessed as transformation to genistein at 20 uM after 14 days measured per gm of dry weight by LC-MS analysis; type: ADME; conditions: 336 h; outline: as §1

COc1ccc(-c2coc3cc(O)cc(O)c3c2=O)cc1 [BIOCHANIN]
Drug metabolism (Shoot [1]): 0.15 µmol
Drug metabolism (Root [2]): 0.06 µmol
Drug metabolism (Shoot [3]): 0 µmol
Drug metabolism (Shoot [4]): 0.12 µmol
Drug metabolism (Root [5]): 2.99 µmol
Drug metabolism (Shoot [6]): 2.36 µmol
Drug metabolism (Root [7]): 0.07 µmol
Drug metabolism (Shoot [8]): 0.03 µmol
Drug uptake (Shoot [9]): 0.05 µmol
Drug metabolism (Shoot [10]): 4.34 µmol
Drug metabolism (Shoot [11]): 1.5 µmol
Drug uptake (Shoot [12]): 1.13 µmol
Drug metabolism (Shoot [13]): 0.24 µmol
Drug metabolism (Root [14]): 1 µmol
Drug metabolism (Shoot [15]): 0.2 µmol
Drug recovery (Leaf [16]): 93%
Drug metabolism (Root [17]): 0.32 µmol
Drug metabolism (Shoot [18]): 0.02 µmol
Drug metabolism (Root [19]): 1.72 µmol
Drug metabolism (Shoot [20]): 0.09 µmol
Drug metabolism (Root [21]): 0.31 µmol
Drug metabolism (Root [22]): 0.48 µmol
Drug uptake (Root [23]): 4.54 µmol
Activity (Amaranthus caudatus): inactive
Drug metabolism (Shoot [24]): 0.28 µmol
Drug metabolism (Root [25]): 0.35 µmol
Drug recovery (Leaf [26]): 93%
Drug metabolism (Root [27]): 0.05 µmol
Drug metabolism (Root [28]): 0.01 µmol
Drug uptake (Shoot [29]): 0.67 µmol
Drug metabolism (Shoot [30]): 0 µmol
Drug metabolism (Shoot [31]): 0.47 µmol
Drug uptake (Shoot [32]): 0.76 µmol
Drug metabolism (Root [33]): 0.08 µmol
